Test results published in article PMC7165017 (Inorganic chemistry, 2019).
Where two headings read alike, the source gives them in different places.

Tests used:
MDA-MB-231 cells = assay: MTT cell viability assay, MDA-MB-231; assay type: cell-based, human
Procedure, shortened: (§1)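 Media: Hep G2 in MEM, MIA PaCa-2 in DMEM, MDA-MB-231 in DMEM/F-12, each with 10% FBS and antibiotics. Cells were seeded at 6 × 10^3 per well and kept 48 h at 37 °C, 5% CO2. Medium was renewed, then compound was added (DMSO ≤0.2%, vehicle-matched) for 48 h in triplicate wells. MTT (1 mg mL−1) ran 3 h; formazan was dissolved in DMSO and read at 595 nm versus untreated wells. IC50 came from a four-parameter variable-slope fit, ≥3 independent experiments. Hypoxic MDA-MB-231 cells were kept at 1.5% O2 for ≥2 passages beforehand.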

MIA PaCa-2 cells = assay: MTT cell viability assay, MIA PaCa-2; assay type: cell-based, human; settings: read-out: IC50 ± SD, MIA PaCa-2, 48 h, normoxia (∼15% O2)
Procedure, shortened: as §1

Hep G2 cells = assay: MTT cell viability assay, Hep G2; assay type: cell-based, human; settings: read-out: IC50 ± SD, Hep G2, 48 h, normoxia (∼15% O2)
Procedure, shortened: as §1

[1] = system: microtubule network in MDA-MB-231 cells; assay: Immunofluorescence study of microtubule network disruption; assay type: cell-based, human; settings: 12 h; cisplatin 50 μM, colchicine 100 nM (controls)
Procedure, shortened: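 5 × 10^4 MDA-MB-231 cells were grown on glass coverslips for 48 h, then treated 12 h (vehicle 0.1% DMSO). Fixation used 4% paraformaldehyde for 10 min and 100 mM glycine quench, followed by 3% BSA/PBST block for 20 min. Rabbit monoclonal anti-α-tubulin (1:400, 2 h) was followed by AlexaFluor 488 anti-rabbit (1:1000, 2 h, dark) and DAPI mount. Confocal imaging used a 63× objective. Microtubule-network perimeter was averaged over ≥10 treated versus ≥10 untreated cells and expressed as relative perimeter.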

[2] = Solution stability study by 1H NMR; assay type: physicochemical; settings: DMSO-d6/phosphate buffer 3:7 (v/v), within 12 h
Procedure, shortened: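 Complexes were monitored by 1H NMR in DMSO-d6 or DMF-d7 mixed 1:9 (v/v) with degassed 20 mM phosphate buffer (pD 7.4, 4 mM NaCl). Spectra were taken at 25 °C at time points up to 24 h. Free ligands were monitored in DMSO-d6/phosphate buffer 3:7 (v/v).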

| hydrolysis of ligand into amine and aldehyde [2] [%] | SMILES | disruption of the microtubule network [1] | other results |
| --- | --- | --- | --- |
| – | [NH2][Pt]([NH2])([Cl])[Cl] [CDDP, cisplatin, reference compound] | did not observe any disruption of the microtubule formation | IC50 (MDA-MB-231 cells; read-out: IC50 ± SD, MDA-MB-231 (hypo), 48 h, hypoxia (1.5% O2)): 37.8 ± 2.3 µM; IC50 (MDA-MB-231 cells; read-out: IC50 ± SD, MDA-MB-231, 48 h, normoxia (∼15% O2)): 37.2 ± 2.5 µM; IC50 (MIA PaCa-2 cells): 31.8 ± 4.8 µM; IC50 (Hep G2 cells): 14.3 ± 0.8 µM |
| ~80 | COc1cccc(C=Nc2cc(OC)c(OC)c(OC)c2)c1O [Complex L3, 2-Methoxy-6-{[(3,4,5-trimethoxyphenyl)imino]-methyl}phenol] | – | – |
| ~80 | COc1cc(N=Cc2ccccc2O)cc(OC)c1OC [Complex L1, 2-{[(3,4,5-Trimethoxyphenyl)imino]-methyl}phenol] | – | – |
| – | COc1cc2c(c(OC)c1OC)-c1ccc(OC)c(=O)cc1[C@@H](NC(C)=O)CC2 [colchicine, reference compound] | exhibited microtubule network damage | – |
